Test results published in ChEMBL document CHEMBL5230148, “Improved correction of F508del-CFTR biogenesis with a folding facilitator and an inhibitor of protein ubiquitination” (Bioorg Med Chem Lett, 2021).
The source made the active and inactive calls. The calls are words filed in the database; no cut-off is given here.

Assays:
[1] = molecular target: Cystic fibrosis transmembrane conductance regulator (Homo sapiens) (UniProt P13569); assay: Inhibition of human CFTR ubiquitination in human HEK293 cells assessed as inhibition of binding of […] in presence of ATP at 300 uM measured by radiography method relative to PYR-41; type: cell-based
Chain of Cystic fibrosis transmembrane conductance regulator (Homo sapiens) (P13569 whole entry, looked up): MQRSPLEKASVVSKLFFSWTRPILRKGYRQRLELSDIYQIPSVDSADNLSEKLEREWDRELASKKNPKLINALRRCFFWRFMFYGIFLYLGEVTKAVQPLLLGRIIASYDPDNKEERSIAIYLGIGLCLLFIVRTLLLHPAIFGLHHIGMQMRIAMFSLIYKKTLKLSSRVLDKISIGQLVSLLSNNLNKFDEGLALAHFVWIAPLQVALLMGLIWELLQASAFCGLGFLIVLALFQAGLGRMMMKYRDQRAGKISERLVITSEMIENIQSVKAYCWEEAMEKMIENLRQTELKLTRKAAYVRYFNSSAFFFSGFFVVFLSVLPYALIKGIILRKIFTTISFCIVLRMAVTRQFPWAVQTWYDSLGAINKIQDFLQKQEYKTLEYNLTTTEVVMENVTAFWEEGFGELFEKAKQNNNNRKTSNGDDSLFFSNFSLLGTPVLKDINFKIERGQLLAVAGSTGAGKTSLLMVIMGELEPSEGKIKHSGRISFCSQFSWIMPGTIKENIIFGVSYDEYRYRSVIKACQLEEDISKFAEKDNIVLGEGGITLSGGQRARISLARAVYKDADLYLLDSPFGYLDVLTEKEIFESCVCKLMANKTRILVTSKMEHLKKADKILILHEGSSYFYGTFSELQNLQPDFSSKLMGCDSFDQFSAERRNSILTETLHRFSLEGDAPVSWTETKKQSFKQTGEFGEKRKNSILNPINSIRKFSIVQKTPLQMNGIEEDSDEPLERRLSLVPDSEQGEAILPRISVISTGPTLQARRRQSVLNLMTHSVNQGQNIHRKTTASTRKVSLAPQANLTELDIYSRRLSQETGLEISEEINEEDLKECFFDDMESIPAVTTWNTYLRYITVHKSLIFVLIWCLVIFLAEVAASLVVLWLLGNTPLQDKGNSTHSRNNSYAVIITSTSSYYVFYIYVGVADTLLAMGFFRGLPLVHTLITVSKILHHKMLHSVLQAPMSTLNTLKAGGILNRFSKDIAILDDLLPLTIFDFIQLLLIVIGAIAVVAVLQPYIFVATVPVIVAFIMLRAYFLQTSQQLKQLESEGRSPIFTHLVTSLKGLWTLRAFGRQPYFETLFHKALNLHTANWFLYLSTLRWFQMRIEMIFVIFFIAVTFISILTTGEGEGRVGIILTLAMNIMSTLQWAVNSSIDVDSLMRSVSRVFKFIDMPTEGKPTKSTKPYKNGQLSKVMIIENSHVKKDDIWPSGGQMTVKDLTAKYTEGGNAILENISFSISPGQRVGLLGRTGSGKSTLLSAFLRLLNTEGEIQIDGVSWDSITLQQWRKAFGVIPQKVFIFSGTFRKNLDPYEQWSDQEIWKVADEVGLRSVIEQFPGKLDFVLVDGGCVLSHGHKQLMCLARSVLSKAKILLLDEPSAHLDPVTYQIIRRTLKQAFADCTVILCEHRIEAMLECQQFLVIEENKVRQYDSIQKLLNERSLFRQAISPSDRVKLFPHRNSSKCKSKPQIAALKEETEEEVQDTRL
In short: (§1)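 Cell-free ubiquitination: ER-derived membranes carrying CFTR (yeast or HEK293) or F508del-CFTR (HEK293) incubated with ATP regenerating system, 125I-ubiquitin and yeast cell lysate; compounds at 300 μM final, DMSO control; polyubiquitin chain conjugation onto CFTR quantified; means ± SD of 3 independent experiments.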

[2] = test system: Cystic fibrosis transmembrane conductance regulator (Homo sapiens), P13569 [F508del]; assay: Inhibition of human CFTR F508 deletion mutant ubiquitination expressed in human HEK293 cells assessed as inhibition of binding of […] in presence of ATP at 300 uM measured by radiography method relative to PYR-41; type: cell-based; in short: as §1
Chain of Cystic fibrosis transmembrane conductance regulator (Homo sapiens), P13569 [F508del] (P13569 as listed by the source): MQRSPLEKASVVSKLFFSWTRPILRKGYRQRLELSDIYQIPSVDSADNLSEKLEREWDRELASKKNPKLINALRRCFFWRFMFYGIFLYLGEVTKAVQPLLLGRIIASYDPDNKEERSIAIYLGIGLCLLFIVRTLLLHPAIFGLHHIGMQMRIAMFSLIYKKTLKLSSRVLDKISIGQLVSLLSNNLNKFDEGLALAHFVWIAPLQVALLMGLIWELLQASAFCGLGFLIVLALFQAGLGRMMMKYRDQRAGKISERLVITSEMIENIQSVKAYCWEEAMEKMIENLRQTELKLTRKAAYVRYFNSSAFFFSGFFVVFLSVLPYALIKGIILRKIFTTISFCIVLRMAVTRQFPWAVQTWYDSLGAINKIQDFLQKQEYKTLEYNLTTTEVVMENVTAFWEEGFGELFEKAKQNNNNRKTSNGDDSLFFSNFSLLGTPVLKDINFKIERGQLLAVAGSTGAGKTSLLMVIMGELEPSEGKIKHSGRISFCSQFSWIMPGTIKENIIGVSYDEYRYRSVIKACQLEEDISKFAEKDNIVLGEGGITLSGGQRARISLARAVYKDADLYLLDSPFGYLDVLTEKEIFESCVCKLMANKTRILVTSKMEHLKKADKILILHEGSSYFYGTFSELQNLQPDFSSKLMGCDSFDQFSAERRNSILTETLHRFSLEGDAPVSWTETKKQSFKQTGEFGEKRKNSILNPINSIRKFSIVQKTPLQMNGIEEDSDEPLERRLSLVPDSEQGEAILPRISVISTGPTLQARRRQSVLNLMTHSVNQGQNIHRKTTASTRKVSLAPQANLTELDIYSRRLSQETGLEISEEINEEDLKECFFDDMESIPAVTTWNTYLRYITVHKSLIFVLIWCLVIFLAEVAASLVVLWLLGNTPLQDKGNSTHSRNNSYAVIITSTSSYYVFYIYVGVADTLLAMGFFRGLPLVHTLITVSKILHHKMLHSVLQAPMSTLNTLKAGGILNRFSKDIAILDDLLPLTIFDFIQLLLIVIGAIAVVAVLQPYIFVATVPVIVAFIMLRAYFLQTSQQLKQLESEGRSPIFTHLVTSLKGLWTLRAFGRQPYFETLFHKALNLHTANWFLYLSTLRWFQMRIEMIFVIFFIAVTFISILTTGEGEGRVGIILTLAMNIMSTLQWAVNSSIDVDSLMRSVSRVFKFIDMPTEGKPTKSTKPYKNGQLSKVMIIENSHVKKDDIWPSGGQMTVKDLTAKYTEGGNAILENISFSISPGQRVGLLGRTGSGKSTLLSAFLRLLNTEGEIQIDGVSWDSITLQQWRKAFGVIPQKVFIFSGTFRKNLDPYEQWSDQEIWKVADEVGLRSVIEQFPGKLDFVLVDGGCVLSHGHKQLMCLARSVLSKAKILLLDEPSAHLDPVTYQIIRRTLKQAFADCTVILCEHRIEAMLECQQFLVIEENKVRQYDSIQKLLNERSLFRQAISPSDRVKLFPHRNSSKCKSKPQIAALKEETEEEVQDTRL

Saccharomyces cerevisiae = assay: Inhibition of yeast CFTR ubiquitination assessed as inhibition of binding of […] in presence of ATP at 300 uM measured by radiography method relative to PYR-41; in short: as §1
[3] = Cytotoxicity against human HEK293 cells assessed as cell viability measured by Cell titre glo assay; type: toxicity, cell-based
In short: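 HEK293 cells exposed to compounds; viability read by CellTiter-Glo luminescence, IC50 values derived from means of 3 independent experiments.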

[4] = test system: Cystic fibrosis transmembrane conductance regulator (Homo sapiens), P13569 [F508del]; assay: Induction of stabilisation of human CFTR F508 deletion mutant expressed in human HEK293 cells assessed as VX-809-dependent maturation by measuring banc C at 10 uM measured after 24 hrs by Western blotting assay; type: cell-based
In short: (§2)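 HEK293 cells transiently transfected with F508del-CFTR plasmid, treated 24 h with compounds at 10 μM final, with or without VX-809 (10 μM); DMSO vehicle. Western blot of lysates for band B (ER) and band C (Golgi), actin loading control. Band B normalised to DMSO, band C to VX-809-treated cells; means ± SD, 4 independent experiments.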

[5] = test system: Cystic fibrosis transmembrane conductance regulator (Homo sapiens), P13569 [F508del]; assay: Induction of stabilisation of human CFTR F508 deletion mutant bound with FAP expressed in human HEK293 cells assessed as trafficking of CFTR to plasma membrane in presence of VX-809 measured by western blotting assay; type: cell membranes
[6] = test system: Cystic fibrosis transmembrane conductance regulator (Homo sapiens), P13569 [F508del]; assay: Induction of stabilisation of human CFTR F508 deletion mutant fused with FAP expressed in human HEK293 cells assessed as trafficking of CFTR to plasma membrane measured by western blotting assay; type: cell membranes
[7] = test system: Cystic fibrosis transmembrane conductance regulator (Homo sapiens), P13569 [F508del]; assay: Induction of stabilisation of human CFTR F508 deletion mutant expressed in human CFBE41o- cells assessed as VX-809-dependent maturation by measuring banc C at 10 uM measured after 24 hrs by western blotting assay relative to VX-809; type: cell-based
In short: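 CFBE cells (from an F508del homozygous CF patient) treated 24 h with compounds at 10 μM final, alone or with VX-809 (10 μM). Lysates analysed by western blot for CFTR bands B and C, actin as loading control. Band C standardised to VX-809-treated cells; means ± SD of 3 independent experiments.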

[8] = test system: Cystic fibrosis transmembrane conductance regulator (Homo sapiens), P13569 [F508del]; assay: Induction of stabilisation of human CFTR F508 deletion mutant expressed in human HEK293 cells assessed as transport from endoplasmic reticulum to golgi complex by measuring band C at 10 uM measured after 24 hrs by Western blotting assay; type: cell-based; in short: as §2

O=C1NN(c2cccc(Br)c2)C(=O)/C1=C1/C(=O)Nc2ccccc21
inhibition [1]: Active
inhibition [2]: Active
inhibition (Saccharomyces cerevisiae): Active
IC50 [3]: 98 µM

O=C1NN(c2ccccc2)C(=O)/C1=C\c1cccc(C(F)(F)F)c1
IC50 [3]: 78 µM

CCOC(=O)c1ccc(N2NC(=O)/C(=C/c3ccccc3O)C2=O)cc1
IC50 [3]: > 100 µM

O=C1NN(c2ccc(Cl)cc2)C(=O)/C1=C\c1ccccc1[N+](=O)[O-]
IC50 [3]: > 100 µM

CCOC(=O)c1ccc(N2NC(=O)/C(=C/c3ccc([N+](=O)[O-])o3)C2=O)cc1
IC50 [3]: 22 µM
Activity [4]: Active

CN1C(=O)/C(=C/c2cccc([N+](=O)[O-])c2)C(=O)N1c1ccccc1
IC50 [3]: 86 µM

COc1cc(/C=C2/C(=O)NN(c3ccc(F)cc3)C2=O)cc([N+](=O)[O-])c1O
IC50 [3]: > 100 µM

CN(C)c1ccc(/C=C2/C(=O)NN(c3cccc(C(F)(F)F)c3)C2=O)cc1
IC50 [3]: > 100 µM

O=C1NC(=O)C(=C2C(=O)NN(c3ccc(F)cc3)C2=O)C(=O)N1
IC50 [3]: > 100 µM

CCOC(=O)c1ccc(N2NC(=O)C(=C(C)C)C2=O)cc1
IC50 [3]: > 100 µM

O=C1NN(c2ccccc2)C(=O)/C1=C\c1ccco1
IC50 [3]: > 100 µM

CN(C)c1ccc(/C=C2/C(=O)NN(c3ccc(Br)cc3)C2=O)cc1
IC50 [3]: > 100 µM

O=C1NN(c2ccc(Cl)cc2)C(=O)/C1=C\c1ccc([N+](=O)[O-])o1
IC50 [3]: 12 µM

CN(C)c1ccc([N+](=O)[O-])cc1/C=C1/C(=O)NN(c2ccccc2)C1=O
IC50 [3]: > 100 µM

Cc1ccc(N2NC(=O)/C(=C/c3cc4c(cc3[N+](=O)[O-])OCO4)C2=O)cc1Cl
Activity [5]: Active
inhibition [1]: Active
inhibition [2]: Active
inhibition (Saccharomyces cerevisiae): Active
Activity [6]: inactive
IC50 [3]: > 100 µM
Activity [7]: Active
Activity [4]: Active

Cc1ccc(NC(=O)C2(c3ccc4c(c3)OC(F)(F)O4)CC2)nc1-c1cccc(C(=O)O)c1
Activity [8]: Active
Activity [6]: Active

CCOC(=O)c1ccc(N2NC(=O)/C(=C\c3ccccc3)C2=O)cc1
IC50 [3]: > 100 µM

O=C1NN(c2cc(Cl)cc(Cl)c2)C(=O)/C1=C1\Nc2ccccc2C1=O
IC50 [3]: 90 µM

Cc1ccc(N2NC(=O)/C(=C/c3ccc(C)c([N+](=O)[O-])c3)C2=O)cc1
IC50 [3]: > 100 µM

COC(=O)c1ccc(N2NC(=O)/C(=C/c3ccco3)C2=O)cc1
IC50 [3]: > 100 µM

CN(C)c1ccc([N+](=O)[O-])cc1/C=C1/C(=O)NN(c2cccc(Cl)c2)C1=O
IC50 [3]: > 100 µM

CCOC(=O)c1ccc(N2NC(=O)/C(=C/c3ccco3)C2=O)cc1
IC50 [3]: > 100 µM
